From ChEMBL document CHEMBL1143619, “Synthesis and biological evaluation of aminopolyamines” (J Med Chem, 2005)

Key:
[1] = test system: L1210; assay: Effect on Putrescine (PUT) levels after 48 hr treatment at 150 uM in L1210 cells; format: functional, Mus musculus
[2] = test system: L1210; assay: Effect on spermine (SPM) levels after 48 h treatment at 150 uM in L1210 cells; format: functional, Mus musculus
[3] = test system: L1210; assay: Effect on spermidine (SPD) levels after 48 hr treatment at 150 uM in L1210 cells; format: functional, Mus musculus
[4] = Effect on S-Adenosyl-methionine decarboxylase (AdoMetDC) activity in L1210 cells at 1 uM for 6 hr
[5] = test system: L1210; assay: Cellular concentration expressed in L1210 cells; format: functional, Mus musculus
[6] = test system: L1210; assay: Effect on spermidine (SPD) levels after 48 hr treatment at 50 uM in L1210 cells; format: functional, Mus musculus
[7] = test system: L1210; assay: Effect on spermine (SPM) levels after 48 hr treatment at 50 uM in L1210 cells; format: functional, Mus musculus
[8] = test system: L1210; assay: Inhibitory activity against L1210 cell growth for 48 hr; format: functional, cell-based; details: Mus musculus, L1210, 48 h
Summary of the method: (§1)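 Murine leukemia L1210 cells grown with nine extracellular drug concentrations (0, 0.03, 0.1, 0.3, 1.0, 3, 10, 30, 100 µM); IC50 estimated from growth curves at 48 or 96 h; mean of at least two experiments.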

[9] = test system: L1210; assay: Ability to inhibit [3H]SPD transport by L1210 cells; format: functional, cell-based, Mus musculus
Summary of the method: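 Ki from analogue inhibition of [3H]spermidine transport into murine leukemia L1210 cells, analysed as substrate-competitive inhibition; mean of at least two or three experiments.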

[10] = molecular target: T1, Ornithine decarboxylase (Mus musculus) (UniProt P00860); assay: Effect on Ornithine Decarboxylase (ODC) activity in L1210 cells at 1 uM for 4 hr; format: functional, cell-based
T1 sequence (whole entry): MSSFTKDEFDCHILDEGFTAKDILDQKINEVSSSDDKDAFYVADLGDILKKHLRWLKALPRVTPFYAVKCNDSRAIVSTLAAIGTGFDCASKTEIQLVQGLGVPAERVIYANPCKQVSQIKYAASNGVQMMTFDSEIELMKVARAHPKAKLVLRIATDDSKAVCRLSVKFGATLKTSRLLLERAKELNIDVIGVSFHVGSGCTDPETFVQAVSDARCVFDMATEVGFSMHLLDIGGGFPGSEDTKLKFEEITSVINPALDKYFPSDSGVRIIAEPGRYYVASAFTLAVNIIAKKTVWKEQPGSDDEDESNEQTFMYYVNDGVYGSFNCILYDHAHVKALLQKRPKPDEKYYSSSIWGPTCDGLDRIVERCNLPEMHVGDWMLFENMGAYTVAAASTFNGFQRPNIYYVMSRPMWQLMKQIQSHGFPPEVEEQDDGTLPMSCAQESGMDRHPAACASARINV

[11] = test system: L1210; assay: Effect on Putrescine (PUT) levels after 48 h treatment at 50 uM in L1210 cells; format: functional, Mus musculus
[12] = molecular target: Spermidine/spermine N(1)-acetyltransferase (SAT) (Mus musculus) (UniProt Q6P8J2+P48026); assay: Effect on Spermidine/spermine N1-acetyl transferase (SSAT) activity in L1210 cells at 10 uM for 48h; format: functional, cell-based
Chain of Spermidine/spermine N(1)-acetyltransferase (SAT) (Mus musculus) (P48026 whole entry, looked up): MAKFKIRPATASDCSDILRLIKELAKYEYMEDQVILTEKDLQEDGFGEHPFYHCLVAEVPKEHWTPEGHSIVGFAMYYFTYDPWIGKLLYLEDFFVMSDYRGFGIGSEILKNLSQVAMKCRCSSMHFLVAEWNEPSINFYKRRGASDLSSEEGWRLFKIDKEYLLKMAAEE
Chain of Spermidine/spermine N(1)-acetyltransferase (SAT) (Mus musculus) (Q6P8J2 whole entry, looked up): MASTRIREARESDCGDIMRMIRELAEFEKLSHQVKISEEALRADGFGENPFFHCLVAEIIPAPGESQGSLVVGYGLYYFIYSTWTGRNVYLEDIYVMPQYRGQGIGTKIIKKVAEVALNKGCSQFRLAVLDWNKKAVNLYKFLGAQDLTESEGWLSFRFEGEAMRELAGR

[13] = test system: L1210; assay: Inhibitory activity against L1210 cell growth for 96h; format: functional, cell-based; details: Mus musculus, L1210, 96 h; summary of the method: as §1
[14] = test system: L1210; assay: Effect on spermine (SPM) levels after 48 hr treatment at 500 uM in L1210 cells; format: functional, Mus musculus
[15] = test system: L1210; assay: Effect on Putrescine (PUT) levels after 48 hr treatment at 500 uM in L1210 cells; format: functional, Mus musculus
[16] = test system: L1210; assay: Effect on spermidine (SPD) levels after 48 hr treatment at 500 uM in L1210 cells; format: functional, Mus musculus

CCNCCCNCCCCNCCCNCC [BIS(ETHYL)SPERMINE]
Activity [1]: 0
Activity [2]: 22
Activity [3]: 0
Activity [4]: 28%
Cellular concentration [5]: 1.78 nmol/10^6 cells

CCNCCCNCCC(N)CNCCCNCC (stereo not drawn)
Activity [6]: 7
Activity [7]: 32
IC50 [8]: 8 µM
Ki [9]: 33.7 µM
Activity [10]: 16%
Activity [11]: 26
Activity [4]: 58%
Activity [12]: 667%
Cellular concentration [5]: 3.1 nmol/10^6 cells
IC50 [13]: 0.4 µM

FC(F)(F)CNCCCNCCCCNCCCNCC(F)(F)F
Activity [14]: 116
Activity [10]: 100%
Activity [15]: 87
Activity [16]: 94
Activity [4]: 100%
Activity [12]: 97%
Cellular concentration [5]: < 0.02 nmol/10^6 cells
IC50 [13]: > 100 µM
